Key:
[1] = target: T1, [Pyruvate dehydrogenase (acetyl-transferring)] kinase isozyme 2, mitochondrial (Homo sapiens, UniProt Q15119); test: Inhibition of human PDHK2 co-complexed with porcine PDH using sodium pyruvate, coenzymeA and NAD as substrate preincubated with enzyme complex for 45 mins followed by ATP addition and then later incubated with substrate for 90 mins by absorption spectrophotometric assay
[2] = target: T2, [Pyruvate dehydrogenase (acetyl-transferring)] kinase isozyme 4, mitochondrial (Homo sapiens, UniProt Q16654); test: Inhibition of human PDHK4 co-complexed with porcine PDH using sodium pyruvate, coenzymeA and NAD as substrate preincubated with enzyme complex for 45 mins followed by ATP addition and then later incubated with substrate for 90 mins by absorption spectrophotometric assay
Target sequence in this assay (Q16654 whole entry): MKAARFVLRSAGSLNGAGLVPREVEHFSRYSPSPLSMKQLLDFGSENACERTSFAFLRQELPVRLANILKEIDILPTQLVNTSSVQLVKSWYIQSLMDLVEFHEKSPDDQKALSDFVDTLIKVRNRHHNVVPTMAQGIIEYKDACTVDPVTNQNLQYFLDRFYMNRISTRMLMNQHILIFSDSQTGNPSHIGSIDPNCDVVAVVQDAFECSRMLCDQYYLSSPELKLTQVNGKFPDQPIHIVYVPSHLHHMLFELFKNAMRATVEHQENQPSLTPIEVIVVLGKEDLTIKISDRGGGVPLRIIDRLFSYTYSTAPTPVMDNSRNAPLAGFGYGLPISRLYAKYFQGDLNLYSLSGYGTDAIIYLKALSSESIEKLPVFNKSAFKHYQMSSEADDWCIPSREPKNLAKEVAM

[3] = target: T1, [Pyruvate dehydrogenase (acetyl-transferring)] kinase isozyme 2, mitochondrial; test: Inhibition of human PDHK2 assessed as reduction in acetyl-coenzymeA formation by RapidFire mass spectrometry
Summary of the method: (§1)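 PDHK reaction read through downstream PDH product. Reaction mix diluted 25-fold in 0.1% formic acid. Acetyl-CoA captured on graphitic carbon SPE (5 mM ammonium acetate pH 10.0), eluted with buffer/acetonitrile/acetone 50:25:25. […] MRM at 808/79 and 808/408; peak AUC quantified, ATP signal confirming each injection.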

[4] = target: T2, [Pyruvate dehydrogenase (acetyl-transferring)] kinase isozyme 4, mitochondrial; test: Inhibition of human PDHK4 assessed as reduction in acetyl-coenzymeA formation by RapidFire mass spectrometry; summary of the method: as §1
Target sequence in this assay (Q16654 whole entry): as above

[5] = target: T2, [Pyruvate dehydrogenase (acetyl-transferring)] kinase isozyme 4, mitochondrial; test: Inhibition of human PDHK4 assessed as reduction in acetyl-coenzymeA formation at IC50 by RapidFire mass spectrometry relative to control; summary of the method: as §1
Target sequence in this assay (Q16654 whole entry, looked up): as the sequence (Q16654 whole entry) above

[6] = target: [Pyruvate dehydrogenase (acetyl-transferring)] kinase isozyme 1, mitochondrial (Homo sapiens, UniProt Q15118); test: Inhibition of human PDHK1 co-complexed with porcine PDH using sodium pyruvate, coenzymeA and NAD as substrate preincubated with enzyme complex for 45 mins followed by ATP addition and then later incubated with substrate for 90 mins by absorption spectrophotometric assay
Summary of the method: (§2)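 Recombinant human PDHK mixed with porcine PDH complex, held overnight at 4 °C to form PDH/PDHK complex. Inhibitor plus 0.3 or 10 µM ATP, 45 min at room temperature. Then 5.0 mM CoA, 5.0 mM pyruvate, 12 mM NAD added, 90 min at room temperature. NADH A340 taken before and after; IC50 from Hill-type curve fit against 0% and 100% activity controls.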

[7] = target: [Pyruvate dehydrogenase (acetyl-transferring)] kinase isozyme 3, mitochondrial (Homo sapiens, UniProt Q15120); test: Inhibition of human PDHK3 co-complexed with porcine PDH using sodium pyruvate, coenzymeA and NAD as substrate preincubated with enzyme complex for 45 mins followed by ATP addition and then later incubated with substrate for 90 mins by absorption spectrophotometric assay; summary of the method: as §2
[8] = target: Heat shock protein HSP90 (Homo sapiens) (UniProt P07900+P08238); test: Inhibition of HSP90 (unknown origin) at 30 uM using labelled geldanamycin by fluorescence polarization assay; type: protein assay
Summary of the method: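 Competitive fluorescence polarization with labelled geldanamycin probe, run as a commercial HSP90 assay kit; read as percent inhibition at a single concentration.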

[9] = target: T3, Branched-chain alpha-ketoacid dehydrogenase kinase (Homo sapiens, UniProt O14874); test: Inhibition of human recombinant BCKDK at 500 uM incubated for 60 mins by ADP-Glo kinase assay
Summary of the method: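 Human recombinant BCKDK with inhibitor and 0.2 µM ATP, 60 min at 37 °C. ADP-Glo reagent 40 min at room temperature to stop and deplete ATP, then detection reagent 40 min to convert ADP to ATP; luminescence read.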

[10] = target: Serine/threonine-protein kinase mTOR (Homo sapiens) (UniProt P42345); test: Inhibition of human partial length wild type mTOR (L1382 to W2549 residues) expressed in mammalian expression system at 10 uM by KINOMEscan analysis
Summary of the method: (§3)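 Competition-binding KINOMEscan service panel of 59 kinases; percent inhibition at 10 µM.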

[11] = target: Microtubule-associated serine/threonine-protein kinase 1 (Homo sapiens) (UniProt Q9Y2H9); test: Inhibition of human partial length wild type MAST1 (S346 to V730 residues) expressed in mammalian expression system at 10 uM by KINOMEscan analysis; summary of the method: as §3
[12] = target: T3, Branched-chain alpha-ketoacid dehydrogenase kinase; test: Inhibition of human recombinant BCKDK incubated for 60 mins by ADP-Glo kinase assay

Microtubule-associated serine/threonine-protein kinase 1 (Homo sapiens), sequence (Q9Y2H9 whole entry, looked up, the tested form may be a part): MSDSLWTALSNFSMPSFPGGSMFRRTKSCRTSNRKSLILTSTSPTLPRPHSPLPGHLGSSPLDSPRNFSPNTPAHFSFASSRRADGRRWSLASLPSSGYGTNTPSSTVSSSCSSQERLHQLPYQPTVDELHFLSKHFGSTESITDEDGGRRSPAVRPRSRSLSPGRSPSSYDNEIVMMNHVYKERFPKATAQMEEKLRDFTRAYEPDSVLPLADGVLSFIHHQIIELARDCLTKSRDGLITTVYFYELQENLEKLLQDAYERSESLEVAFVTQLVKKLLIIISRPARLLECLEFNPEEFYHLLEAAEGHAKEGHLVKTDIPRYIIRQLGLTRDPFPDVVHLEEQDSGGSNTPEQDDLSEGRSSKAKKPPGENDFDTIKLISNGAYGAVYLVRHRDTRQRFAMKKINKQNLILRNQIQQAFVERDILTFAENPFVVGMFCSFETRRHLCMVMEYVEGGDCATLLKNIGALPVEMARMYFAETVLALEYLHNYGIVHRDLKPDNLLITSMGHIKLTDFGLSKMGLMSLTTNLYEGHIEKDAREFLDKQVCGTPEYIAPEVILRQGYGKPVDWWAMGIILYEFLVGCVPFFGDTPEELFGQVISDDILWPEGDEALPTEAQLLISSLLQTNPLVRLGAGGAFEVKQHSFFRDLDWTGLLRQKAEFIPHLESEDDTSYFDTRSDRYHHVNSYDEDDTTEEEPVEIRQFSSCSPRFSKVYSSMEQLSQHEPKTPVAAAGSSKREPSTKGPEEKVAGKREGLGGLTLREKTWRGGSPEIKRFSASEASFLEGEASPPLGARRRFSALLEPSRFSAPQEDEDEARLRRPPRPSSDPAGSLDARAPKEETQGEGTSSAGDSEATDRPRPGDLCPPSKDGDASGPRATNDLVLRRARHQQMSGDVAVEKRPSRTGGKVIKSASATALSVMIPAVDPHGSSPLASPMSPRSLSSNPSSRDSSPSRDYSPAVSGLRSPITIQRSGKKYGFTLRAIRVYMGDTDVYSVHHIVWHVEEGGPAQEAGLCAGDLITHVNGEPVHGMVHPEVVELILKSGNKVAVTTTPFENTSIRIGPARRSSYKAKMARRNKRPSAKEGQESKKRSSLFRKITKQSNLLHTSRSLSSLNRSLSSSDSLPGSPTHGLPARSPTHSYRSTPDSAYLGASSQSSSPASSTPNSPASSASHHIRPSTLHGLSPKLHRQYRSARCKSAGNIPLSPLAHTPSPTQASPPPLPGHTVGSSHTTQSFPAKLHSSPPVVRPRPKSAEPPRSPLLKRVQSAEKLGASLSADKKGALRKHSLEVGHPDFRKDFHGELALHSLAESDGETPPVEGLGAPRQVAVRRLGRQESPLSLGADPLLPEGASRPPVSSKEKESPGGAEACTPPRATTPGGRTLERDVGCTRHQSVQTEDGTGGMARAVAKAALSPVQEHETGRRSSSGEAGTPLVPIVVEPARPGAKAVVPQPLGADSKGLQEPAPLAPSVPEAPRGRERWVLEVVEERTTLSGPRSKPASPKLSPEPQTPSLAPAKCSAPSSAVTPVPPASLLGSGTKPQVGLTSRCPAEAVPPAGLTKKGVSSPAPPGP
[Pyruvate dehydrogenase (acetyl-transferring)] kinase isozyme 1, mitochondrial, sequence (Q15118 whole entry): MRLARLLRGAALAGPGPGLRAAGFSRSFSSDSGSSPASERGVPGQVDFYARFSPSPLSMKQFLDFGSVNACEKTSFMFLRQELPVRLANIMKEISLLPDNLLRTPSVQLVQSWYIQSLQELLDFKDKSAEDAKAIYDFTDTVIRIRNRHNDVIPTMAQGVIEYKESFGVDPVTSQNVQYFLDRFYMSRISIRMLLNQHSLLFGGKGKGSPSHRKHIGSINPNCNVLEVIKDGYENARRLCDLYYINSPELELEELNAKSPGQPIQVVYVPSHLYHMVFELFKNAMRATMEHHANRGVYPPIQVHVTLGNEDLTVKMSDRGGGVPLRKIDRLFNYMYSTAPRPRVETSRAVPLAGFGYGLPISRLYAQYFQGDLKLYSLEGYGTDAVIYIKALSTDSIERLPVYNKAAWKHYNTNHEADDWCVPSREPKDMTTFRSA
[Pyruvate dehydrogenase (acetyl-transferring)] kinase isozyme 3, mitochondrial, sequence (Q15120 whole entry): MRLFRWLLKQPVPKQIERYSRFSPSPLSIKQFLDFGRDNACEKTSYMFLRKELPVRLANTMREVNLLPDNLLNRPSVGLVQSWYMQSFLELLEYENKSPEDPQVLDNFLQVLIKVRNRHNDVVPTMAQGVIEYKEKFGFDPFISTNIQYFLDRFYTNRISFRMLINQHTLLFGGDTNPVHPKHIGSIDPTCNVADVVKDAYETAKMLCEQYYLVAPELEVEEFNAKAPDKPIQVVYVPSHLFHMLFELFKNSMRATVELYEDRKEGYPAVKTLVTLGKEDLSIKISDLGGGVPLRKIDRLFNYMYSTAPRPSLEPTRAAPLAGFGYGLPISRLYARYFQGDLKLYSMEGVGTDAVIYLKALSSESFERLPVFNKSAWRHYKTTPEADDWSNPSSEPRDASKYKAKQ

Row | IC50 [1] [µM] | IC50 [2] [µM] | Compound | other results
1 | 11 | > 300 | CCc1cccc2c1NC(=O)C2(C)C | –
2 | 1.5 | 8 | C/C=C/c1[nH]c2nc(C)nc(Cl)c2c1Cl | –
3 | 1.8 | 11 | CCCc1[nH]c2nc(C)ncc2c1Cl | –
4 | 9.9 | > 30 | CCCc1[nH]c2nc(C)nc(Cl)c2c1C | –
5 | 4.9 | 43.6 | CC1(C)C(=O)Nc2c(C3CC3)cccc21 | –
6 | – | – | COC(=O)c1ccc(O)cc1O [METHYL 2,4-DIHYDROXYBENZOATE] | IC50 [3]: 192 µM; IC50 [4]: 345 µM
7 | 42.8 | > 100 | CNC(=O)c1[nH]c2nc(C)nc(Cl)c2c1C | –
8 | 279 | > 300 | CC1(C)C(=O)Nc2ccccc21 | IC50 [3]: 50.2 µM; IC50 [4]: 890 µM
9 | – | – | O=C1Cc2ccccc2N1 [OXINDOLE] | IC50 [3]: 958 µM; IC50 [4]: > 2000 µM; inhibition [5]: 29%
10 | 0.59 | 12.8 | CNc1cccc2c1NC(=O)C2(C)C | IC50 [6]: 0.37 µM; IC50 [7]: 8.4 µM; inhibition [8]: 3.2%; inhibition [9]: 14%; inhibition [10]: 58%; inhibition [11]: 60%
11 | 2 | 12 | Cc1cnc2[nH]c3c(C4CC4)cccc3c2c1 | –
12 | 2.2 | 12.4 | CCCc1[nH]c2nc(C)ncc2c1Br | –
13 | > 30 | > 30 | CCCc1[nH]c2nc(C)ncc2c1C#N | –
14 | > 300 | > 300 | CC1(C)C(=O)Nc2c(N)cccc21 | –
15 | 0.71 | 5.9 | Cc1cnc2[nH]c3c(C4CC4)cccc3c2n1 | IC50 [12]: > 300 µM

Row | Compound | IC50 [1] [µM] | IC50 [2] [µM] | other results
16 | CNC(=O)c1[nH]c2nc(C)nc(Cl)c2c1Br | > 30 | > 30 | –
17 | CCCc1[nH]c2nc(C)ncc2c1C | 14.7 | > 30 | –
18 | c1cnc2[nH]c3c(C4CC4)cccc3c2c1 | 3.5 | > 300 | –
